ChEMBL document CHEMBL3734698, “1H-Pyrazolo[3,4-g]hexahydro-isoquinolines as potent GR antagonists with reduced hERG inhibition and an improved pharmacokinetic profile” (Bioorg Med Chem Lett, 2015)
Active and inactive are the calls of the source. The rule behind the calls is not given here.

What was measured:
Glucocorticoid receptor [1] = molecular target: T1, Glucocorticoid receptor (Homo sapiens, UniProt P04150); assay: Antagonist activity at glucocorticoid receptor in human HepG2 cells assessed as inhibition of glucocorticoid-induced TAT activity after 24 hrs; assay type: cell-based
T1 sequence (P04150 whole entry): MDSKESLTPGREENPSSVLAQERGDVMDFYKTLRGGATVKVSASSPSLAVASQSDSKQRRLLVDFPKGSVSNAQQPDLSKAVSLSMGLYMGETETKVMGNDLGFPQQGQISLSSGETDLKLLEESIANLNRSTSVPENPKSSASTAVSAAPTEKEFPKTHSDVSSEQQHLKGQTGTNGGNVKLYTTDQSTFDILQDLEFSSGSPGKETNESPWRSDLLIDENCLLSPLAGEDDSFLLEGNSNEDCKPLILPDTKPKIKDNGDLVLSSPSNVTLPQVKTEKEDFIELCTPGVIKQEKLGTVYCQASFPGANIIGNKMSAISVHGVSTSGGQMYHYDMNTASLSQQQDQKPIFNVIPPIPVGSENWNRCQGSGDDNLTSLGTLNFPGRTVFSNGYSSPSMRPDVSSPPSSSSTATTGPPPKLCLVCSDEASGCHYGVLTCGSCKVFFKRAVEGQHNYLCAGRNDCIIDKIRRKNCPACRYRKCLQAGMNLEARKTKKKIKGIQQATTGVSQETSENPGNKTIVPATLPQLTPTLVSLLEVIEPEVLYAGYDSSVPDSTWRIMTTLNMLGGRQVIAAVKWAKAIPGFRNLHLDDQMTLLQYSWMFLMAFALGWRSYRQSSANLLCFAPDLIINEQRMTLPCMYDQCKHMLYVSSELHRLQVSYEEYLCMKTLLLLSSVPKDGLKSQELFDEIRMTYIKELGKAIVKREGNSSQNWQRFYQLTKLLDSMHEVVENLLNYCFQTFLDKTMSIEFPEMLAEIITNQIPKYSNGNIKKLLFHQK

Glucocorticoid receptor [2] = molecular target: T1, Glucocorticoid receptor; assay: Binding affinity to human recombinant glucocorticoid receptor by fluorescence polarization assay
hERG (KCNH2) [3] = molecular target: T2, hERG (KCNH2) (Homo sapiens, UniProt Q12809); assay: Inhibition of human ERG at 1 uM by patch clamp technique
T2 sequence (Q12809 whole entry): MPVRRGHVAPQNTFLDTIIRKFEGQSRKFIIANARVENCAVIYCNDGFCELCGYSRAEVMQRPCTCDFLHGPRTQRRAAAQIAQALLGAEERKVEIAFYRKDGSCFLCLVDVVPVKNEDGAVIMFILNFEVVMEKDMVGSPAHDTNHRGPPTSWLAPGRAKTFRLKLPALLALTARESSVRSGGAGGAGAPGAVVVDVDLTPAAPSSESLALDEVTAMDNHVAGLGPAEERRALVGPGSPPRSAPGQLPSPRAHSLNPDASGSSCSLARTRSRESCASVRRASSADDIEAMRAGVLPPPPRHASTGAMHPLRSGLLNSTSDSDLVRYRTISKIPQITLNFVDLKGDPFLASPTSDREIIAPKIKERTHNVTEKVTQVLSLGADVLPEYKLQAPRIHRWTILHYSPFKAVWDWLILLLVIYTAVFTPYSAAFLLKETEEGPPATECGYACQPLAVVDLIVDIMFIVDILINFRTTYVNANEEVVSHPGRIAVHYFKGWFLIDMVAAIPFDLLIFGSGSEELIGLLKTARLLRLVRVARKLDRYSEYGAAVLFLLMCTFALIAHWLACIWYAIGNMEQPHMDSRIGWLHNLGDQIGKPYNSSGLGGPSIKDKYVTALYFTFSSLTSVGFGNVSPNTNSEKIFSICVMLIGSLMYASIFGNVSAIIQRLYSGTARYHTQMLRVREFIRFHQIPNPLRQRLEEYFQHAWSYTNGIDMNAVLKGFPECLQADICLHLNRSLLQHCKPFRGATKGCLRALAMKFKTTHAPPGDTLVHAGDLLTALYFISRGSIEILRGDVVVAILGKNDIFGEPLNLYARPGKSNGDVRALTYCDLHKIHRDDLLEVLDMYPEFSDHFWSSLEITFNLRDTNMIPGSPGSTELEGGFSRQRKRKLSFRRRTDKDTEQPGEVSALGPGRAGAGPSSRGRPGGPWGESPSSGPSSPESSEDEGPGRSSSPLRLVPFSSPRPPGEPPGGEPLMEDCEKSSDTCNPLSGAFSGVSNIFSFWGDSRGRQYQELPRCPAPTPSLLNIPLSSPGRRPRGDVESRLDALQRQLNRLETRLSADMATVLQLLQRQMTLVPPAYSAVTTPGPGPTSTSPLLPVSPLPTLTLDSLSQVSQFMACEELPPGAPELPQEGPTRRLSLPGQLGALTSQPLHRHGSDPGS

hERG (KCNH2) [4] = molecular target: T2, hERG (KCNH2); assay: Inhibition of human ERG at 10 uM by patch clamp technique
[5] = Cmax in rat at 5 mg/kg, po; assay type: ADME, organism-based; set-up: dose 5 mg/kg, route oral; conditions: in vivo
Method in brief: (§1)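 Rat pharmacokinetics: oral dosing at 5 mg/kg in 10% DMSO in 0.5% aqueous methyl cellulose. Intravenous dosing at 1 mg/kg in 10% DMSO, 45% PEG400 and 45% propylene glycol. Plasma Cmax was taken after the oral dose and clearance after the iv dose, and oral bioavailability was derived.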

[6] = Clearance in rat at 1 mg/kg, iv; assay type: ADME, organism-based; conditions: in vivo; method in brief: as §1
[7] = molecular target: Voltage-gated inwardly rectifying potassium channel KCNH2 (Homo sapiens, UniProt Q12809); assay: Inhibition of human ERG by patch clamp technique
Voltage-gated inwardly rectifying potassium channel KCNH2, sequence (Q12809 whole entry): as above

Rattus norvegicus [8] = assay: Reduction in cortisone-induced glucose level in rat at 30 mg/kg, po bid; assay type: functional, organism-based
Method in brief: (§2)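 Rats received cortisone 30 mg/kg sc once daily for six days. Test agent was given orally twice daily at 30 mg/kg. Glucose and insulin levels were compared with cortisone-only and no-cortisone controls, with mifepristone at the same oral regimen as positive control.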

Rattus norvegicus [9] = assay: Reduction in cortisone-induced insulin level in rat at 30 mg/kg, po bid; assay type: functional, organism-based; method in brief: as §2

Structure (SMILES) | Ki (Glucocorticoid receptor [1]) | Ki (Glucocorticoid receptor [2]) | Cmax [5] | clearance [6] | inhibition at 1 µM (hERG (KCNH2) [3]) | inhibition at 10 µM (hERG (KCNH2) [4]) | IC50 [7] | Activity (Rattus norvegicus [8]) | Activity (Rattus norvegicus [9])
O=C(c1ccccn1)[C@]12Cc3cnn(-c4ccc(F)cc4)c3C=C1CCN(S(=O)(=O)c1ccc(F)c(C(F)(F)F)c1)C2 | 9.7 nM | 0.73 nM | 112 ng/mL | 103 mL/min/kg | 16% | 31% | – | – | –
O=C(c1ccccn1)[C@]12Cc3cnn(-c4ccc(F)cc4)c3C=C1CCN(S(=O)(=O)c1cccc(C(F)(F)F)c1)C2 | 14 nM | 0.1 nM | 155 ng/mL | 40 mL/min/kg | – | – | – | – | –
COc1cccc(S(=O)(=O)N2CCC3=Cc4c(cnn4-c4ccc(F)cc4)C[C@]3(C(=O)c3ccccn3)C2)c1 | 11.4 nM | 0.19 nM | – | – | 24% | 36% | > 19 µM | – | –
O=C(c1ccccn1)[C@]12Cc3cnn(-c4ccc(F)cc4)c3C=C1CCN(S(=O)(=O)c1cccc(Cl)c1)C2 | 11 nM | 0.25 nM | 112 ng/mL | 70 mL/min/kg | 14% | 35% | – | – | –
O=C(c1nccs1)[C@]12Cc3cnn(-c4ccc(F)cc4)c3C=C1CCN(S(=O)(=O)c1ccc(C(F)(F)F)cc1)C2 | 18 nM | 0.23 nM | – | – | – | – | – | – | –
O=C(c1ncc[nH]1)[C@]12Cc3cnn(-c4ccc(F)cc4)c3C=C1CCN(S(=O)(=O)c1ccc(C(F)(F)F)cc1)C2 | 52 nM | 0.47 nM | – | – | – | – | – | – | –
CC#C[C@]1(O)CC[C@H]2[C@@H]3CCC4=CC(=O)CCC4=C3[C@@H](c3ccc(N(C)C)cc3)C[C@@]21C | – | – | – | – | – | – | – | Active | Active
Cc1cccc(S(=O)(=O)N2CCC3=Cc4c(cnn4-c4ccc(F)cc4)C[C@]3(C(=O)c3ccccn3)C2)c1 | 6.8 nM | 0.14 nM | – | – | 17% | 30% | – | – | –

The next lines start with results.

Ki (Glucocorticoid receptor [1]) | Ki (Glucocorticoid receptor [2]) | Cmax [5] | clearance [6] | Structure (SMILES) | inhibition at 1 µM (hERG (KCNH2) [3]) | inhibition at 10 µM (hERG (KCNH2) [4]) | IC50 [7] | Activity (Rattus norvegicus [8]) | Activity (Rattus norvegicus [9])
16 nM | 0.13 nM | – | – | O=C(c1ccccn1)[C@]12Cc3cnn(-c4ccc(F)cc4)c3C=C1CCN(S(=O)(=O)c1ccc(F)cc1)C2 | – | – | – | – | –
151 nM | 0.83 nM | – | – | O=C(c1cccnc1)[C@]12Cc3cnn(-c4ccc(F)cc4)c3C=C1CCN(S(=O)(=O)c1ccc(C(F)(F)F)cc1)C2 | – | – | – | – | –
31 nM | 0.17 nM | – | – | O=C(c1ccco1)[C@]12Cc3cnn(-c4ccc(F)cc4)c3C=C1CCN(S(=O)(=O)c1ccc(C(F)(F)F)cc1)C2 | – | – | – | – | –
7.5 nM | 0.22 nM | 398 ng/mL | 44 mL/min/kg | O=C(c1ccccn1)[C@]12Cc3cnn(-c4ccc(F)cc4)c3C=C1CCN(S(=O)(=O)c1ccc(F)c(F)c1)C2 | 10% | 35% | – | – | –
